The values below come from ChEMBL document CHEMBL1143175, “Inactivation of human neutrophil elastase by 1,2,5-thiadiazolidin-3-one 1,1 dioxide-based sulfonamides” (Bioorg Med Chem, 2008).

Test [1] deals with T1, Neutrophil elastase (Homo sapiens) (UniProt P08246).
T1 sequence (whole entry): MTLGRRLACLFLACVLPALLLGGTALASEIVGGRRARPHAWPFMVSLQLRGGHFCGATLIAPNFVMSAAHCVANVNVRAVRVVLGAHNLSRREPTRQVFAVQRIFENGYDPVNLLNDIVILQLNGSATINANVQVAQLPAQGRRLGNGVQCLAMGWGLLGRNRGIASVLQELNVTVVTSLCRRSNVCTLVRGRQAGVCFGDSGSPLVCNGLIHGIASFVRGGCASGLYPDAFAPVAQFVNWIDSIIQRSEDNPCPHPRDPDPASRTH
In words: Ratio of Kinact to KI for human neutrophil elastase. In a few lines:
(§1)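 Human neutrophil elastase, progress curve method: 10 nM enzyme added to inhibitor plus 105 µM MeOSuc-Ala-Ala-Pro-Val p-nitroanilide in 0.1 M HEPES/0.5 M NaCl, pH 7.25, 2.5% DMSO. Absorbance followed at 410 nm for 10 min and fitted to the progress curve equation. Apparent second-order constants kinact/KI determined in duplicate.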

Test [2] has as its target T2, Myeloblastin (Homo sapiens) (UniProt P24158).
T2 sequence (whole entry): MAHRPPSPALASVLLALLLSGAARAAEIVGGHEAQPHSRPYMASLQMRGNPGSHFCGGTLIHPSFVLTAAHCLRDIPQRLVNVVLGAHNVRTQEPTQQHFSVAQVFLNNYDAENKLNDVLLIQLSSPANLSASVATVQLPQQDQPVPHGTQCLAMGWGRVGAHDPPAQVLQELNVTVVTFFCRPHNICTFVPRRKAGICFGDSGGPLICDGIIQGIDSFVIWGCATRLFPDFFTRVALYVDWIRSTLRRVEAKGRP
In words: Ratio of Kinact to KI for human PR3. In a few lines:
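Human proteinase 3 (34.5 nM final) with inhibitor (8.6 µM final) and Boc-Ala-Ala-NVa-SBzl plus 5,5′-dithio-bis(2-nitrobenzoic acid) in 0.1 M HEPES/0.5 M NaCl, pH 7.25. Absorbance change monitored at 410 nm for 2 min; inhibitor:enzyme ratio 250.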

For test [3], the target named is T3, Cathepsin G (Homo sapiens) (UniProt P08311).
T3 sequence (whole entry): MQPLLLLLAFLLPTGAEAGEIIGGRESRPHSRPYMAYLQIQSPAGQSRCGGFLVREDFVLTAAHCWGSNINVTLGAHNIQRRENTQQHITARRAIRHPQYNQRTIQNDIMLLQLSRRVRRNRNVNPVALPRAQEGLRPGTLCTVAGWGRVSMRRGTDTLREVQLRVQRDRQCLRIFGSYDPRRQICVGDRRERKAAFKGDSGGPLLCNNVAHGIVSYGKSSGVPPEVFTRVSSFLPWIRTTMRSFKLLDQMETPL
The experiment in a line: Ratio of Kinact to KI for human cathepsin G. The gist of the method: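 Neutrophil cathepsin G incubated with inhibitor at an [I]/[E] ratio of 250 for 30 min. Substrate N-succinyl-Ala-Ala-Pro-Phe p-nitroanilide (85 mM stock in DMSO) then added, and absorbance monitored at 410 nm for 10 min.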

Test [4] is filed under the species Bos taurus. The experiment in a line: Inhibition of bovine trypsin. To be noted: TDE = time-dependent effect. In a few lines: (§2)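 Incubation method: bovine trypsin (5 µM final) incubated with excess inhibitor (0.125 mM final) in 0.025 M phosphate/0.1 M NaCl, pH 7.51, 1% DMSO, in a constant temperature bath. Aliquots taken over time, residual activity read with N-p-tosyl-Gly-Pro-Lys p-nitroanilide at 410 nm for 60 s. kobs from ln(v/v0) versus time, mean of two determinations, reported as kobs/[I].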

The species entered for test [5] is Bos taurus. The experiment in a line: Ratio of Kobs to [I] for bovine trypsin. The gist of the method:
as §2

Test [6] has as its target T1, Neutrophil elastase (Homo sapiens). The experiment in a line: Inhibition of human neutrophil elastase. To be noted: TDE = time-dependent effect. In a few lines:
as §1

Active and inactive are the calls of the source. The calls are words filed in the database; no cut-off is given here.

`CCCC1C(=O)N(CS(=O)(=O)N[C@@H](COCc2ccccc2)C(=O)OC)S(=O)(=O)N1C` (some centres undefined): the values for the Ratio (in test [1]; in the test filed under Bos taurus [5]) were 16900 M⁻¹ s⁻¹ and 60, respectively. Moreover, the outcome in test [2] and in test [3] was inactive. Besides, the Activity result (in the test listed under Bos taurus [4]; in test [6]) was “tde” each time.
Regarding `CCCC1C(=O)N(CS(=O)(=O)N[C@@H](CCCCN)C(=O)OC)S(=O)(=O)N1C` (some centres undefined), the Ratio in test [1] is 12900 M⁻¹ s⁻¹. The outcome in test [2] and in test [3] was inactive. Moreover, the Activity entry (in the test listed under Bos taurus [4]; in test [6]) was “tde” throughout.
With `CCCC1C(=O)N(CS(=O)(=O)N[C@H](Cc2ccccc2)C(=O)OC)S(=O)(=O)N1C` (some centres undefined), the Ratio in test [1] came to 9760 M⁻¹ s⁻¹. For the same compound, the result in test [2] and in test [3] was inactive. Moreover, the Activity entry (in the test listed under Bos taurus [4]; in test [6]) was “tde” each time.
In the case of `CCCC1C(=O)N(CS(=O)(=O)N[C@@H](CCCCNC(=O)OCc2ccccc2)C(=O)OC)S(=O)(=O)N1C` (some centres undefined), in test [1], the Ratio amounted to 6900 M⁻¹ s⁻¹. The result in test [2] and in test [3] was inactive. Also, the Activity entry (in the test listed under Bos taurus [4]; in test [6]) was “tde” each time.
`CCCC1C(=O)N(CS(=O)(=O)N[C@@H](CCC)C(=O)OC)S(=O)(=O)N1C` (some centres undefined): the Ratio in test [1] was 34600 M⁻¹ s⁻¹; in the test filed under Bos taurus [5], 19. The result in test [2] and in test [3] was inactive. Also, the Activity result (in the test filed under Bos taurus [4]; in test [6]) was “tde” in each case.
In the case of `CCCC1C(=O)N(CS(=O)(=O)N[C@@H](Cc2ccccc2)C(=O)OC)S(=O)(=O)N1C` (some centres undefined), the Ratio in test [1] turned out to be 41800 M⁻¹ s⁻¹; in the test filed under Bos taurus [5], 50. Further, the result in test [2] and in test [3] was inactive. In addition, the Activity entry (in the test filed under Bos taurus [4]; in test [6]) was “tde” throughout.
As for `CCCC1C(=O)N(CS(=O)(=O)N[C@@H](CO)C(=O)OC)S(=O)(=O)N1C` (some centres undefined), the Ratio was 1100 M⁻¹ s⁻¹ in test [1] and 12 in the test filed under Bos taurus [5]. Besides, the result in test [2] and in test [3] was inactive. Besides, the Activity result (in the test filed under Bos taurus [4]; in test [6]) was “tde” each time.
For `CCCC1C(=O)N(CS(=O)(=O)N[C@@H](C)C(=O)OC)S(=O)(=O)N1C` (some centres undefined), the Ratio in test [1] came out at 1050 M⁻¹ s⁻¹. Moreover, the outcome in test [2] and in test [3] was inactive. The Activity result (in the test listed under Bos taurus [4]; in test [6]) was “tde” each time.
